Assays:
L02 = assay: Cytotoxicity against human L02 cells assessed as cell viability after 24 hrs by MTT assay; type: functional, cell-based; settings: L02, 24 h
In short: (§1)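 Cells pre-cultured 24 h at 37 C, then exposed for 24 h to compounds at […], with drug-free and DMSO solvent controls. MTT read-out: formazan dissolved in DMSO, absorbance at 568 nm. Inhibition rate taken relative to the negative control. IC50 from triplicate measurements.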

SMMC-7721 [1] = assay: Cytotoxicity against human SMMC-7721 cells assessed as cell viability after 24 hrs by MTT assay; type: functional, cell-based; settings: SMMC-7721, 24 h; in short: as §1
SMMC-7721 [2] = assay: Cytotoxicity against human SMMC-7721 cells assessed as cell viability after 48 hrs in presence of 100 umol/L FeSO4 by MTT assay; type: functional, cell-based; settings: SMMC-7721, 48 h
SMMC-7721 [3] = assay: Cytotoxicity against human SMMC-7721 cells assessed as cell viability after 48 hrs by MTT assay; type: functional, cell-based; settings: SMMC-7721, 48 h
In short: (§2)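 Cells pre-cultured 24 h at 37 C, then given fresh medium with compound at […] alongside drug-free and DMSO solvent controls. Incubated 48 h at 37 C, then MTT (2 mg/mL in PBS) added for 4 h. Formazan dissolved in DMSO and A568 read. Inhibition rate taken relative to the negative control. IC50 from triplicate measurements.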

SMMC-7721 [4] = assay: Induction of apoptosis in human SMMC-7721 cells assessed as necrotic cells at 0.1 ug/ml after 48 hrs annexin V-[…]/PI by flow cytometry (reference value: 0.15 to 0.29%); type: functional; settings: dose 0.1 µg/ml
SMMC-7721 [5] = assay: Induction of apoptosis in human SMMC-7721 cells assessed as late apoptotic cells at 0.1 ug/ml after 48 hrs annexin V-[…]/PI by flow cytometry (reference value: 2.42 to 3%); type: functional; settings: dose 0.1 µg/ml
SMMC-7721 [6] = assay: Induction of apoptosis in human SMMC-7721 cells assessed as late apoptotic cells at 100 ug/ml after 48 hrs annexin V-[…]/PI by flow cytometry (reference value: 2.42 to 3%); type: functional; settings: dose 100 µg/ml
MHCC97H = assay: Cytotoxicity against human MHCC97H cells assessed as cell viability after 48 hrs by MTT assay; type: functional, cell-based; in short: as §2
MCF-10A = assay: Cytotoxicity against human MCF-10A cells assessed as cell viability after 48 hrs by MTT assay; type: cell-based; in short: as §2
SMMC-7721 [7] = assay: Induction of apoptosis in human SMMC-7721 cells assessed as viable cells at 0.1 ug/ml after 48 hrs annexin V-[…]/PI by flow cytometry (reference value: 93.54 to 94.31%); type: functional; settings: read-out: Activity
SMMC-7721 [8] = assay: Induction of apoptosis in human SMMC-7721 cells assessed as viable cells at 100 ug/ml after 48 hrs annexin V-[…]/PI by flow cytometry (reference value: 93.54 to 94.31%); type: functional; settings: read-out: Activity
SMMC-7721 [9] = assay: Induction of apoptosis in human SMMC-7721 cells assessed as early apoptotic cells at 10 ug/ml after 48 hrs annexin V-[…]/PI by flow cytometry (reference value: 3.3 to 3.16%); type: functional; settings: dose 10 µg/ml
Huh-7 = assay: Cytotoxicity against human HUH-7 cells assessed as cell viability after 48 hrs by MTT assay; type: functional, cell-based; settings: Huh-7, 48 h; in short: as §2
SMMC-7721 [10] = assay: Induction of apoptosis in human SMMC-7721 cells assessed as late apoptotic cells at 10 ug/ml after 48 hrs annexin V-[…]/PI by flow cytometry (reference value: 2.42 to 3%); type: functional; settings: dose 10 µg/ml
SMMC-7721 [11] = assay: Induction of apoptosis in human SMMC-7721 cells assessed as necrotic cells at 10 ug/ml after 48 hrs annexin V-[…]/PI by flow cytometry (reference value: 0.15 to 0.29%); type: functional; settings: dose 10 µg/ml
SMMC-7721 [12] = assay: Induction of apoptosis in human SMMC-7721 cells assessed as early apoptotic cells at 100 ug/ml after 48 hrs annexin V-[…]/PI by flow cytometry (reference value: 3.3 to 3.16%); type: functional; settings: dose 100 µg/ml
SMMC-7721 [13] = assay: Induction of apoptosis in human SMMC-7721 cells assessed as viable cells at 10 ug/ml after 48 hrs annexin V-[…]/PI by flow cytometry (reference value: 93.54 to 94.31%); type: functional; settings: read-out: Activity
MCF7 = assay: Cytotoxicity against human MCF7 cells assessed as cell viability after 48 hrs by MTT assay; type: functional, cell-based; settings: MCF7, 48 h; in short: as §2
CCD-18Co = assay: Cytotoxicity against human CCD-18C0 cells assessed as cell viability after 48 hrs by MTT assay; type: functional, cell-based; in short: as §2
SMMC-7721 [14] = assay: Induction of apoptosis in human SMMC-7721 cells assessed as early apoptotic cells at 0.1 ug/ml after 48 hrs annexin V-[…]/PI by flow cytometry (reference value: 3.3 to 3.16%); type: functional; settings: dose 0.1 µg/ml
[15] = Cytotoxicity against human HCCLM3 cells assessed as cell viability after 48 hrs by MTT assay; type: functional, cell-based; settings: HCCLM3, 48 h; in short: as §2
HCT-116 = assay: Cytotoxicity against human HCT-116 cells assessed as cell viability after 48 hrs by MTT assay; type: functional, cell-based; settings: HCT-116, 48 h; in short: as §2
SMMC-7721 [16] = assay: Induction of apoptosis in human SMMC-7721 cells assessed as necrotic cells at 100 ug/ml after 48 hrs annexin V-[…]/PI by flow cytometry (reference value: 0.15 to 0.29%); type: functional; settings: dose 100 µg/ml

Work on `CC(C)[C@H]1CC[C@H](C)C[C@@H]1O[C@H]1OC(=O)C(Cl)=C1N1CCN([C@@H]2O[C@@H]3O[C@@]4(C)CC[C@H]5[C@H](C)CC[C@@H]([C@H]2C)[C@@]35OO4)CC1` yielded an IC50 (L02) of 640 nM and an IC50 (SMMC-7721 [1]) of 520 nM.

`COC1OC(=O)C(Br)=C1N1CCN([C@@H]2O[C@@H]3O[C@@]4(C)CC[C@H]5[C@H](C)CC[C@@H]([C@H]2C)[C@@]35OO4)CC1` (stereo partly drawn) gave an IC50 (L02) of 260 nM and an IC50 (SMMC-7721 [1]) of 290 nM.

`C[C@H]1[C@H](N2CCN(C3=C(Cl)C(=O)OC3O[C@H]3CC4CCC3(C)C4(C)C)CC2)O[C@@H]2O[C@@]3(C)CC[C@H]4[C@H](C)CC[C@@H]1[C@@]24OO3` (stereo partly drawn) showed an IC50 (L02) of 460 nM and an IC50 (SMMC-7721 [1]) of 570 nM.

With `COC1OC(=O)C(Cl)=C1N1CCN([C@@H]2O[C@@H]3O[C@@]4(C)CC[C@H]5[C@H](C)CC[C@@H]([C@H]2C)[C@@]35OO4)CC1` (stereo partly drawn) the IC50 (SMMC-7721 [2]) was 100 nM, the IC50 (L02) was 320 nM and the IC50 (SMMC-7721 [3]) was 110 nM. The Activity (SMMC-7721 [4]) was 0.14%, the Activity (SMMC-7721 [5]) was 3.21% and the Activity (SMMC-7721 [6]) was 14.42%. The IC50 (MHCC97H) was 100 nM, the IC50 (MCF-10A) was 220 nM and the viability at 0.1 µg/mL (SMMC-7721 [7]) was 88.6%. The viability at 100 µg/mL (SMMC-7721 [8]) was 60.3%, the Activity (SMMC-7721 [9]) was 8.77% and the IC50 (Huh-7) was 160 nM. For the same compound, the Activity (SMMC-7721 [10]) was 6.06%, the Activity (SMMC-7721 [11]) was 0.49% and the Activity (SMMC-7721 [12]) was 20.35%. For the same compound, the viability at 10 µg/mL (SMMC-7721 [13]) was 82.1%, the IC50 (MCF7) was 80 nM and the IC50 (SMMC-7721 [1]) was 260 nM. It also gave an IC50 (CCD-18Co) of 100 nM, an Activity (SMMC-7721 [14]) of 4.26% and an IC50 [15] of 100 nM. For the same compound, the IC50 (HCT-116) was 100 nM and the Activity (SMMC-7721 [16]) was 0.73%.

In the case of `C[C@H]1[C@H](N2CCN(C3=C(Br)C(=O)O[C@@H]3O[C@H]3CC4CCC3(C)C4(C)C)CC2)O[C@@H]2O[C@@]3(C)CC[C@H]4[C@H](C)CC[C@@H]1[C@@]24OO3`, the IC50 (L02) is reported as 480 nM and the IC50 (SMMC-7721 [1]) is reported as 480 nM.

Work on `CC(C)[C@H]1CC[C@H](C)C[C@@H]1O[C@H]1OC(=O)C(Br)=C1N1CCN([C@@H]2O[C@@H]3O[C@@]4(C)CC[C@H]5[C@H](C)CC[C@@H]([C@H]2C)[C@@]35OO4)CC1` yielded an IC50 (L02) of 360 nM and an IC50 (SMMC-7721 [1]) of 390 nM.

With `CCOC1OC(=O)C(Cl)=C1N1CCN([C@@H]2O[C@@H]3O[C@@]4(C)CC[C@H]5[C@H](C)CC[C@@H]([C@H]2C)[C@@]35OO4)CC1` (stereo partly drawn) the IC50 (L02) was over 700 nM and the IC50 (SMMC-7721 [1]) was 560 nM.

`CCOC1OC(=O)C(Br)=C1N1CCN([C@@H]2O[C@@H]3O[C@@]4(C)CC[C@H]5[C@H](C)CC[C@@H]([C@H]2C)[C@@]35OO4)CC1` (stereo partly drawn) gave an IC50 (L02) of 500 nM and an IC50 (SMMC-7721 [1]) of 430 nM.

`C[C@H]1[C@H](O)O[C@@H]2O[C@@]3(C)CC[C@H]4[C@H](C)CC[C@@H]1[C@@]24OO3` gave an IC50 (L02) of 220 nM and an IC50 (SMMC-7721 [1]) of over 700 nM.

For `C[C@@H]1CC[C@H]2[C@@H](C)C(=O)O[C@@H]3O[C@@]4(C)CC[C@@H]1[C@]32OO4` [ARTEMISININ], the IC50 (L02) was 430 nM and the IC50 (SMMC-7721 [1]) was 630 nM.

`CC[C@]1(O)C[C@H]2CN(CCc3c([nH]c4ccccc34)[C@@](C(=O)OC)(c3cc4c(cc3OC)N(C=O)[C@H]3[C@@](O)(C(=O)OC)[C@H](OC(C)=O)[C@]5(CC)C=CCN6CC[C@]43[C@@H]65)C2)C1` [VINCRISTINE] gave an IC50 (L02) of 300 nM and an IC50 (SMMC-7721 [1]) of 270 nM.

Reference: ChEMBL document CHEMBL4732241, “Synthesis of artemisinin-piperazine-furan ether hybrids and evaluation of in vitro cytotoxic activity” (Eur J Med Chem, 2021)
